Source: ChEMBL document CHEMBL4145675, “2-Phenylquinoline S. aureus NorA Efflux Pump Inhibitors: Evaluation of the Importance of Methoxy Group Introduction” (J Med Chem, 2018)
Converted amounts (≈) assume the structure as drawn. The source made the active and inactive calls. No cut-off for these calls is given here.

Legend:
[1] = Selectivity index, ratio of CC50 for human HepG2 cells to inhibition of NorA in Staphylococcus aureus SA-1199B expressing GrlA A116E mutant assessed as minimal potentiating drug concentration causing 8 fold reduction in ciprofloxacin MIC by microdilution method based Checkerboard assay; assay type: toxicity; conditions: read-out: Selectivity Index
Outline: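 CC50 cells (HepG2 for […], THP-1 for […]) were grown to confluence in RPMI 1640 with 10% FCS, penicillin and streptomycin. They were exposed 24 h at 37 °C to 0–250 µg/mL. Viability was read by ATP bioluminescence, triplicate. CC50 is the concentration reducing cell number 50% versus untreated.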

[2] = biological target: T1, Quinolone resistance protein NorA (Staphylococcus aureus) (UniProt P0A0J7); experiment: Inhibition of NorA in Staphylococcus aureus SA-1199B expressing GrlA A116E mutant assessed as synergistic potentiation of ciprofloxacin-induced antimicrobial activity by measuring reduction in ciprofloxacin MIC at 0.78 ug/ml by microdilution method based Checkerboard assay
T1 sequence (whole entry): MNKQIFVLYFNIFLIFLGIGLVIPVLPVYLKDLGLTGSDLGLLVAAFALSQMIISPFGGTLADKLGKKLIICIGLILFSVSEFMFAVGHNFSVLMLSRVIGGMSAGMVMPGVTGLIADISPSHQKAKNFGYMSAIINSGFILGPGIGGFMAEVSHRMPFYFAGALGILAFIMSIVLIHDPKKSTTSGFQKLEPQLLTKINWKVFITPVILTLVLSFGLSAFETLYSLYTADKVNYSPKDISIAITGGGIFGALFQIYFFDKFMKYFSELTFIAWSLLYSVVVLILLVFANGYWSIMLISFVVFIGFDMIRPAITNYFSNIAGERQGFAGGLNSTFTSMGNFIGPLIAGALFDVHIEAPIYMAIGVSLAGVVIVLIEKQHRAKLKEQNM

Staphylococcus aureus [3] = experiment: Antimicrobial activity against Staphylococcus aureus ATCC 25923 by microdilution method; assay type: organism-based; conditions: in vivo
Outline: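 Broth microdilution MIC per CLSI guidelines. ATCC 25923 is norA wild-type. SA-1199B overexpresses norA and carries an A116E GrlA substitution.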

Staphylococcus aureus [4] = experiment: Synergistic potentiation of ciprofloxacin-induced antimicrobial activity against wild type Staphylococcus aureus ATCC 25923 at 0.78 to 100 ug/ml by microdilution method based Checkerboard assay; assay type: functional, organism-based
Cytochrome P450 3A4 = Cytochrome P450 3A4 (Homo sapiens, UniProt P08684); experiment: Inhibition of human recombinant CYP3A4 at 1 uM using beetle D-luciferin as substrate by CYP450-Glo assay; assay type: ADME; conditions: recombinant enzyme
Chain of Cytochrome P450 3A4 (P08684 whole entry): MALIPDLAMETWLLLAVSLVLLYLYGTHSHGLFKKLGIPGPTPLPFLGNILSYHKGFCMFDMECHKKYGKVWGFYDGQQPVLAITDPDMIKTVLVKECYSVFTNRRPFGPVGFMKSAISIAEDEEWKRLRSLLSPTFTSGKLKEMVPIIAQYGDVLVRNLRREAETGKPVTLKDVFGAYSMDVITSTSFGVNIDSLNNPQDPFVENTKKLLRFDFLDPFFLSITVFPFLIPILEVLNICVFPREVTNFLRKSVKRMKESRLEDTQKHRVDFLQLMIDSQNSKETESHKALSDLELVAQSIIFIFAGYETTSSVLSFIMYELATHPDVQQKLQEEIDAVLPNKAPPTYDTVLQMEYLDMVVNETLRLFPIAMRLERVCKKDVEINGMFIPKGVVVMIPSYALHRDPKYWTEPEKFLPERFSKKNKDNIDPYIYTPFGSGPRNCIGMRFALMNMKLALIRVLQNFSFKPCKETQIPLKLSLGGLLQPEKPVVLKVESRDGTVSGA
Outline: (§1)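 Luminescent P450-Glo assay in which recombinant human CYP3A4 or CYP2D6 converts a beetle D-luciferin derivative to D-luciferin. Compound was tested at 1 and 10 µM.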

Staphylococcus aureus [5] = experiment: Antimicrobial activity against mepA deficient Staphylococcus aureus SA-K2885 by microdilution method; assay type: organism-based; conditions: in vivo
Outline: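 CLSI broth microdilution MIC of the compound alone in norA-deleted strains. SA-K2885 carries empty pALC2073 and SA-K2886 carries pALC2073-mepA (xyl/tetO promoter). 0.05 µg/mL tetracycline was present throughout to induce.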

Staphylococcus aureus [6] = experiment: Induction of membrane depolarization in Staphylococcus aureus SA-1199B expressing wild type norA at 1 ug/ml incubated for 30 mikns by DiOC2(3) fluorescent probe based cytofluorimetry; assay type: organism-based; conditions: in the assay text read “overexpressing norA” for “expressing wild type norA”
Outline: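 SA-1199B was grown in MHB at 37 °C to OD600 0.6, washed, and diluted to 1×10^6 CFU/mL in filtered PBS. DiOC2(3) was added at 30 µM final, and compound at 1, 5 or 10 µg/mL for 30 min. CCCP 5 µM final served as positive control. Flow cytometry with 488 nm excitation gave a red/green ratio normalized to the DiOC2(3) blank, expressed as % depolarized versus drug-free control.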

Staphylococcus aureus [7] = experiment: Synergistic potentiation of ciprofloxacin-induced antimicrobial activity against Staphylococcus aureus SA-1199 at 0.78 to 100 ug/ml by microdilution method based Checkerboard assay; assay type: functional, organism-based
[8] = biological target: T1, Quinolone resistance protein NorA (Staphylococcus aureus); experiment: Inhibition of NorA in Staphylococcus aureus SA-1199B expressing GrlA A116E mutant assessed as reduction in EtBr efflux at 50 uM incubated for 5 mins by fluorescence based assay
Outline: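 Cells were grown overnight in cation-supplemented Mueller-Hinton broth at 35 °C and subcultured to OD600 0.7–0.8. They were loaded at OD600 0.8 with 25 µM EtBr plus 100 µM CCCP (final) for 20 min at room temperature. Cells were then resuspended in fresh broth with or without compound, 50 µM for the single-point screen or a concentration series for IC50. Fluorescence (ex 485/em 645 nm) was read for 5 min. Inhibition was calculated from the fluorescence decrease versus untreated cells. Biological triplicate, each run twice.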

Staphylococcus aureus [9] = experiment: Antimicrobial activity against Staphylococcus aureus SA-1199B expressing wild type norA and co-expressing GrlA A116E mutant by microdilution method; assay type: organism-based; conditions: in vivo
Outline: (§2)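 CLSI broth microdilution MIC of the compound alone. Strains: SA-K1902 (norA deleted), SA-K2378 (SA-K1902 carrying norA plus its promoter on multicopy plasmid pCU1), SA-1199B (norA overexpressing, GrlA A116E).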

[10] = biological target: T1, Quinolone resistance protein NorA (Staphylococcus aureus); experiment: Inhibition of NorA in Staphylococcus aureus SA-K2378 assessed as synergistic potentiation of ciprofloxacin-induced antimicrobial activity at 0.78 to 100 ug/ml by microdilution method based Checkerboard assay
[11] = biological target: T1, Quinolone resistance protein NorA (Staphylococcus aureus); experiment: Inhibition of NorA in Staphylococcus aureus SA-1199B expressing GrlA A116E mutant assessed as minimal potentiating drug concentration causing 8 fold reduction in ciprofloxacin MIC by microdilution method based Checkerboard assay
[12] = Metabolic stability in mouse liver microsomes assessed as parent compound remaining at 50 uM in presence of NADPH regenerating system incubated for 120 mins by UPLC/MS analysis; assay type: ADME, microsome; conditions: read-out: Stability
Outline: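 1 mg/mL mouse liver microsomes in 0.1 M Tris-HCl pH 7.4 with test compound at 50 µM, DMSO up to ~3%. Preincubated 5 min at 37 °C, then started with NADPH regeneration system. Stopped at 120 min with cold methanol and centrifuged. Supernatant analysed by UPLC/MS (ESI, tandem quadrupole).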

Cytochrome P450 2D6 [13] = biological target: T2, Cytochrome P450 2D6 (Homo sapiens, UniProt P10635); experiment: Inhibition of human recombinant CYP2D6 at 1 uM using beetle D-luciferin as substrate by CYP450-Glo assay; assay type: ADME; conditions: recombinant enzyme; outline: as §1
T2 sequence (P10635 whole entry): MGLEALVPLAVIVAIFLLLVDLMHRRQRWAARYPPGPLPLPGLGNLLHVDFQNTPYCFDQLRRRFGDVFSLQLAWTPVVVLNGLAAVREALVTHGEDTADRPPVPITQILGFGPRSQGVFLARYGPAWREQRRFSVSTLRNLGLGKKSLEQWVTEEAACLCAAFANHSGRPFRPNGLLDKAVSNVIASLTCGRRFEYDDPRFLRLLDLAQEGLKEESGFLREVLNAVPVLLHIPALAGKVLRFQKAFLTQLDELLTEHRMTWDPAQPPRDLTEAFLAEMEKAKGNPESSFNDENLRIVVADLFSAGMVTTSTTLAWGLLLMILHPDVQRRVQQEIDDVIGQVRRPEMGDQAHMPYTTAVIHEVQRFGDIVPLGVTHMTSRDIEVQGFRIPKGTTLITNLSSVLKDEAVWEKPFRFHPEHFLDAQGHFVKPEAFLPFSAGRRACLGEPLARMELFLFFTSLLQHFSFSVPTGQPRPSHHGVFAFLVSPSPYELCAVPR

Staphylococcus aureus [14] = experiment: Antimicrobial activity against NorA deficient Staphylococcus aureus SA-K1902 by microdilution method; assay type: organism-based; conditions: in vivo; outline: as §2
Staphylococcus aureus [15] = experiment: Synergistic potentiation of EtBr-induced antimicrobial activity against mepA deficient Staphylococcus aureus SA-K2885 at 0.78 to 100 ug/ml by microdilution method based Checkerboard assay; assay type: organism-based; conditions: in vivo
Outline: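 Checkerboard combination of EtBr with compound, using broth microdilution MICs. SA-K2886 (norA-deleted, pALC2073-mepA) and SA-K2885 (norA-deleted, empty pALC2073) were run with 0.05 µg/mL tetracycline in all experiments to induce the xyl/tetO promoter.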

Cytochrome P450 2D6 [16] = biological target: T2, Cytochrome P450 2D6; experiment: Inhibition of human recombinant CYP2D6 at 10 uM using beetle D-luciferin as substrate by CYP450-Glo assay; assay type: ADME; conditions: recombinant enzyme; outline: as §1

| Compound | selectivity ratio [1] | fold change (FC) [2] | MIC (Staphylococcus aureus [3]) | synergistic potentiation of ciprofloxacin activity (Staphylococcus aureus [4]) | inhibition (INH) (Cytochrome P450 3A4) | MIC (Staphylococcus aureus [5]) | Activity (Staphylococcus aureus [6]) | inhibition (Staphylococcus aureus [7]) | inhibition [8] | MIC (Staphylococcus aureus [9]) | inhibition [10] | Activity [11] | remaining at 2 h, 50 µM [12] | inhibition (INH) (Cytochrome P450 2D6 [13]) | MIC (Staphylococcus aureus [14]) | Activity (Staphylococcus aureus [15]) | inhibition (INH) (Cytochrome P450 2D6 [16]) |
| --- | --- | --- | --- | --- | --- | --- | --- | --- | --- | --- | --- | --- | --- | --- | --- | --- | --- |
| CCCOc1ccc(-c2cc(OCCN3CCCCC3)c3cc(OC)ccc3n2)cc1 | 50 | 8 | 50 µg/mL (≈ 119 µM) | Active | Not Active | 12.5 µg/mL (≈ 29.7 µM) | < 10% | Active | 97.6% | 238 µM (≈ 100 µg/mL) | Active | 0.78 µg/mL | > 90% | Not Active | 25 µg/mL (≈ 59.4 µM) | Non-Toxic | Active |
| CCCOc1ccc(-c2cc(OCCN3CCc4cc(OC)c(OC)cc4C3)c3cc(OC)c(OC)cc3n2)cc1 | 95 | 8 | > 100 µg/mL | Active | Not Active | 100 µg/mL (≈ 179 µM) | < 20% | Active | 94.1% | > 179 µM | Active | 0.78 µg/mL | 62% | Not Active | 100 µg/mL (≈ 179 µM) | Non-Toxic | Active |
